Source: PubChem BioAssay (The Scripps Research Institute Molecular Screening Center)
TCR-CD3 inh: inhibitors of human TCR-CD3 interaction, primary screen, biochemical, fluorescence, TAMRA-labeled TCR probe; inhibition, % at 9.4 µM; T-cell receptor (TCR); AID 651800, 2012; 360,000 tested, 0.37% active;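 note: recombinant mutant TCR 2C K166C tagged with TAMRA read by polarization; 0% = receptor in buffer alone and 100% = receptor with positive control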
SIAE primary: human SIAE inhibitors, primary screen, biochemical, fluorescence polarization, FP-Rh probe, 1536-well HTS. Sialate O-acetylesterase (Homo sapiens), Q9HAT2. SIAE FP-Rh probe binding. inhibition, % at 9.66 µM. 370,000 tested, 0.69% active. AID 1053197, 2014;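 active = inhibition above a cutoff: mean of compounds within the control limits plus 3 SD of those, cut at about 17% in these data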;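 note: 0% = plate median of compound wells and 100% = probe without SIAE protein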
Target sequence (Q9HAT2 whole entry, looked up): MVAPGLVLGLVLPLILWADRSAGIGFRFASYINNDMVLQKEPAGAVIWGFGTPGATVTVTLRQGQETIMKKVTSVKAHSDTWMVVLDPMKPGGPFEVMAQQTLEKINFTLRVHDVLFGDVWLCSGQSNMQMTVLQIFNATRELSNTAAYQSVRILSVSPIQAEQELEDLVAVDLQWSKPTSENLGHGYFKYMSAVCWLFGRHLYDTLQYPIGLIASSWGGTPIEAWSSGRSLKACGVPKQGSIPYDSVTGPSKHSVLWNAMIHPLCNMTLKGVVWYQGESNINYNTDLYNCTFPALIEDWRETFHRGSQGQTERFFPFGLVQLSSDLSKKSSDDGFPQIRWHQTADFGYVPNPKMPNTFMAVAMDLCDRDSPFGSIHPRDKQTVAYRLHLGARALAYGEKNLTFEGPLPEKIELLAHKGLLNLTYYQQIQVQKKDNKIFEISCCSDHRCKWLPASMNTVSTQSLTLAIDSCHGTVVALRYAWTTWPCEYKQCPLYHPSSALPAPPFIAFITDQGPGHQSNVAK
TDP2 inh: human TDP2 enzyme inhibitors, primary screen, biochemical, epi absorbance, recombinant enzyme. AID 720702, 2013. 370,000 tested, 0.34% active. T5PNP hydrolysis, p-nitrophenol absorbance 415 nm. inhibition, % at 12.8 µM;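 active = inhibition above the mean of all tested compounds plus 3 SD, set per campaign, cut at about 25% in these data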;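 note: 0% = DMSO with enzyme and 100% = buffer with substrate but no TDP2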
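System – recombinant human TDP2 · Quantity – TDP2 enzyme at 120 nM final · Doses – single concentration, 12.8 µM nominal, with 1% DMSO · Incubation – 2 h at 37 °C · Measured by – epi absorbance of p-nitrophenol freed from T5PNP by hydrolysis · Read-out – % inhibition relative to enzyme-containing and enzyme-free wells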
ABHD4 inh: ABHD4 inhibitors, primary screen, biochemical, fluorescence polarization, mouse | (Lyso)-N-acylphosphatidylethanolamine lipase (Mus musculus), Q8VD66 | purified mABHD4, FP-Rh probe fluorescence polarization | inhibition, % at 8.92 µM | 370,000 tested, 0.54% active;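 active = inhibition exceeding the mean over every tested compound plus 3 SD, cut at about 30% in these data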;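 note: 0% = plate median of compound wells and 100% = S159A mutant with DMSO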
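Material: mouse ABHD4 enzyme, wild type; Benchmarks: S159A mutant high control, sample median low control; Buffer or medium: HEPES pH 7.0, NaCl, Pluronic buffer; Signal: fluorescence polarization; Read-out: percent inhibition of probe binding, normalized to plate controls; Timing: pre-incubation 45 min, probe exposure 60 min, at 25 °C; Dosing: 8.92 µM, single dose.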
PAD4 inh: human PAD4 inhibitors, primary screen, biochemical, fluorescence polarization, 1536-well format | recombinant PAD4, RCA probe fluorescence polarization | inhibition, % at 6.36 µM | 330,000 tested, 0.41% active;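 active = percent inhibition above a cutoff equal to the mean of all tested compounds plus 3 SD, cut at about 15% in these data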;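 note: 0% = PAD4 with RCA probe and DMSO and 100% = probe without PAD4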
HTRA1 inhibitor: HTRA1 serine protease inhibitors, primary screen, biochemical, fluorescence polarization, HTS; 340,000 tested, 0.5% active; recombinant HTRA1, FP-rhodamine activity-based probe; inhibition, % at 5.96 µM; Q92743; in the data active = inhibition above about 36%;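 note: 0% = enzyme with DMSO and 100% = wells lacking enzyme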
BSA TAMRA ctr: compounds interfering with TAMRA-BSA probe, counter-screen for TCR-CD3 interaction inhibitor project, biochemical, fluorescence, TAMRA-labeled BSA. shares compounds with TCR-CD3 inh. TAMRA-labeled BSA probe fluorescence counterscreen. inhibition, % at 9.4 µM. 1,200 tested, 10% active; in the data active = inhibition above about 23%;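 note: 0% = buffer low control and 100% = reference high control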
TCR-CD3 conf: TCR-CD3 interaction inhibitors, retest, confirmation, biochemical, fluorescence, TAMRA-labeled TCR probe. shares compounds with TCR-CD3 inh. TAMRA-labeled TCR probe fluorescence binding assay. inhibition, % at 9.4 µM. 1,200 tested, 48% active
An asterisk follows results filed as active; x = no result given; + = active, no number. A selection: hits, their analogues and other compounds. The true share with any hit is near 2%. Cut-off read from the data, not from the text of the source, unless noted: active = inhibition above about 19%; inactive = the rest.

SMILES	TCR-CD3 inh	SIAE primary	TDP2 inh	ABHD4 inh	PAD4 inh	HTRA1 inhibitor	BSA TAMRA ctr	TCR-CD3 conf
NS(=O)(=O)c1ccc(NC(=O)/C=C/c2cn(-c3ccccc3)nc2-c2cccc(Cl)c2)cc1	24*	-230	10	-46	-22	-98	17	27*
CCOc1ccc(-n2c(SCC(=O)Nc3ccccc3-c3ccccc3)nnc2-c2cccs2)cc1	x	-4	-3	-10	x	x	x	x
COC(=O)Cn1c(=NC(=O)c2cc(-c3cccs3)nc3ccccc23)sc2cc(S(N)(=O)=O)ccc21	57*	-64	-6	-105	-6	-124	10	31*
CCNc1ccc(C(=O)O)cc1N	23*	7	6	21	10	29	22	14
NNC(=O)c1nc[nH]c1C(=O)Nc1ccccc1[N+](=O)[O-]	30*	2	-5	-1	-3	-1	-7	10
O=C(NCC(O)c1ccc([N+](=O)[O-])cc1)C1=COCCO1 (centres undefined)	+	2	-4	0	2	1	0	1
CC(=O)c1sc(N/N=C\c2ccccc2O)nc1C	3	0	-3	21	-2	9	x	x
O=S(=O)(c1ccc(F)cc1F)N1CCN(CCO)CC1	-1	-1	10	-1	x	-4	x	x
O=C(Nc1nc(-c2ccco2)c(-c2ccco2)s1)c1cnccn1	38*	14	3	23	-10	x	0	15
Cc1ccc(C(=O)N2CCN(c3cccc(C)c3C)CC2)o1	33*	2	9	2	0	-7	3	-1
Cc1ccc(-n2nc3ccc(N)cc3n2)cc1	9	1	21	12	-7	8	x	x
CCOc1cc(N2CCOCC2)c(OCC)cc1NC(=O)CSc1ncccn1	9	6	0	1	-6	-4	x	x
O=C(NNC(=O)c1c(O)c2ccccc2[nH]c1=O)c1ccccc1Br	27*	-3	-6	3	-9	5	-11	14
CCOc1ccc(C(=O)C(C)OC(=O)c2cnc(C)cn2)cc1 (centres undefined)	7	-12	-1	3	0	-4	x	x
O=C(NN=C1CCCC1)c1ccccc1O	23*	8	4	7	-3	13	-15	15
COC(=O)C[C@@H]1CC[C@H]2[C@@H](COc3ccc(NC(=O)Nc4ccccc4C)cc3C(=O)N2C)O1	x	0	4	7	x	x	x	x
O=C(NNC(=S)NC(=O)c1cccnc1)c1ccc(F)cc1	23*	2	0	4	3	5	-2	28*
N#CCC(=O)Nc1ccc(C(=O)NCCC(c2ccccc2)c2ccccc2)cc1	21*	-33	-2	3	-9	-54	3	4
O=C(CNC(=O)c1ccccc1F)NCCc1ccc(Cl)cc1Cl	9	-1	-1	1	5	-13	x	x
C/C(=N/NC(=O)c1ccoc1C)c1cccs1	x	3	-7	2	x	x	x	x
CN1CCN(C2Cc3ccc(F)cc3Sc3cc(F)c(Cl)cc32)CC1 (centres undefined)	-1	-5	-9	11	-2	-14	x	x
Cc1ccc2nc(-c3ccc(NC(=O)CSc4nnc(-c5cc(-c6ccc(F)cc6)n[nH]5)n4N)cc3)sc2c1	x	-6	9	2	x	x	x	x
CCOC(=O)C1CCN(CC(O)COCc2cccs2)CC1 (centres undefined)	23*	-1	1	2	1	0	-1	-3
COc1ccc(NS(=O)(=O)c2cccc(C(=O)NNC(=O)c3ccccc3O)c2)cc1	28*	-2	-9	16	3	20	-16	16
Cc1cc2cc(CNC(=O)c3ccc(S(=O)(=O)N4CCOCC4)cc3)ccc2n1C	48*	9	-3	23	14	15	2	5
SMILES	TCR-CD3 inh	SIAE primary	TDP2 inh	ABHD4 inh	PAD4 inh	HTRA1 inhibitor	BSA TAMRA ctr	TCR-CD3 conf
C/C(=N\NC(=O)c1nnn(-c2nonc2N)c1CN(C)c1ccccc1)c1ccccc1O	41*	3	-3	-5	-1	29	-2	29*
CS(=O)(=O)c1cccc(C(=O)Nc2ccc(-c3nc4ccccc4[nH]3)cc2)c1	2	-22	-3	-13	5	-21	x	x
CCOc1ccc(CNc2ccc(S(N)(=O)=O)cc2)cc1	152*	7	7	-1	1	-5	0	1
c1coc(CSSCc2ccco2)c1	20*	2	-3	28	3	22	4	6
O=C(Cn1nc2ccccc2n1)N/N=C/c1cc([N+](=O)[O-])ccc1O	26*	-1	-12	7	-6	3	5	26*
CCC(O)(c1ccc(NC(=O)OC(C)(C)C)cc1)c1cc(OC)cc(OC)c1 (centres undefined)	x	5	8	-29	x	x	x	x
CCC(C(=O)Nc1ccc2[nH]ncc2c1)c1ccccc1 (centres undefined)	1	4	8	3	4	2	x	x
CC(C)CN(C(=O)C1CC1)C1CCS(=O)(=O)C1 (centres undefined)	-2	-1	-10	-11	-5	2	x	x
O=C(Nc1ccncc1)c1cc2ccccc2cc1O	6	4	7	13	-6	3	x	x
Cc1ccc(N=C2C(=O)Nc3ccccc32)cc1	5	3	5	1	0	2	x	x
CCOC(=O)c1c(-c2ccccc2)csc1NC(=O)/C(C#N)=C/c1ccc(OC)c(OC)c1	4	0	7	-5	-6	-9	x	x
